Experiments:
[1] = tested on: Trichophyton mentagrophytes; assay: Antifungal activity against Trichophyton mentagrophytes PMC 6552 after 72 hrs by CLSI broth microdilution method; assay type: functional; conditions: PMC 6552, 72 h
Procedure, shortened: (§1)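 Dermatophytes tested by CLSI broth microdilution for filamentous fungi (M38-A2). Serial two-fold dilutions of DMSO-dissolved compound in RPMI 1640, final 0.125–64. Inoculum was 0.4–5 × 10^4 CFU mL−1, incubated at 35 °C and read at 72 h. MIC80 is the lowest concentration giving ≥80% growth inhibition versus growth control. Median of five replicates, plus geometric mean.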

Candida parapsilosis [2] = assay: Antifungal activity against Candida parapsilosis DSM 11224 after 48 hrs by CLSI broth microdilution method; assay type: functional; conditions: Lodderomyces parapsilosis, DSM 11224, 48 h
Procedure, shortened: (§2)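 Yeast CLSI broth microdilution (M27-A3). Compounds dissolved in DMSO at 100× the top test concentration, then diluted as serial two-fold dilutions in RPMI 1640 to final 0.125–64. Inoculum was 1.0–1.5 × 10^3 cells mL−1, incubated at 35 °C and read for growth at 48 h. MIC is the lowest concentration giving ≥50% growth inhibition versus growth control. Reported as the median of five replicates and as the geometric mean.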

Nakaseomyces glabratus [3] = assay: Antifungal activity against Candida glabrata PMC 0852R after 48 hrs by CLSI broth microdilution method; assay type: functional; procedure, shortened: as §2
Candida tropicalis [4] = assay: Antifungal activity against Candida tropicalis PMC 0910 after 48 hrs by CLSI broth microdilution method; assay type: functional; conditions: PMC 0910, 48 h; procedure, shortened: as §2
Nakaseomyces glabratus [5] = assay: Antifungal activity against Candida glabrata PMC 0805 after 48 hrs by CLSI broth microdilution method; assay type: functional; conditions: PMC 0805, 48 h; procedure, shortened: as §2
Cryptococcus neoformans [6] = assay: Antifungal activity against Cryptococcus neoformans PMC 2102 after 72 hrs by CLSI broth microdilution method; assay type: functional; conditions: PMC 2102, 72 h
Procedure, shortened: (§3)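 Cryptococcus neoformans tested by CLSI broth microdilution in RPMI 1640, with serial two-fold dilutions from DMSO stocks at 100× the top concentration, final 0.125–64. Inoculum was 1.0–1.5 × 10^3 cells mL−1 at 35 °C, with growth read at 72 h. MIC is the lowest concentration with ≥50% growth inhibition versus control. Median of five replicates, plus geometric mean.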

Nannizzia gypsea [7] = assay: Antifungal activity against Microsporum gypseum DSM 3824 after 72 hrs by CLSI broth microdilution method; assay type: functional; conditions: DSM 3824, 72 h; procedure, shortened: as §1
[8] = tested on: Trichophyton mentagrophytes; assay: Antifungal activity against Trichophyton mentagrophytes PMC 6509 after 72 hrs by CLSI broth microdilution method; assay type: functional; conditions: PMC 6509, 72 h; procedure, shortened: as §1
[9] = tested on: Trichophyton mentagrophytes; assay: Antifungal activity against Trichophyton mentagrophytes PMC 6515 after 72 hrs by CLSI broth microdilution method; assay type: functional; conditions: PMC 6515, 72 h; procedure, shortened: as §1
Nakaseomyces glabratus [10] = assay: Antifungal activity against Candida glabrata PMC 0853R after 48 hrs by CLSI broth microdilution method; assay type: functional; procedure, shortened: as §2
Candida albicans [11] = assay: Antifungal activity against Candida albicans ATCC 10231 after 48 hrs by CLSI broth microdilution method; assay type: functional; conditions: ATCC 10231, 48 h; procedure, shortened: as §2
Cryptococcus neoformans [12] = assay: Antifungal activity against Cryptococcus neoformans PMC 2107 after 72 hrs by CLSI broth microdilution method; assay type: functional; conditions: PMC 2107, 72 h; procedure, shortened: as §3
[13] = tested on: Trichophyton mentagrophytes; assay: Antifungal activity against Trichophyton mentagrophytes PMC 6531 after 72 hrs by CLSI broth microdilution method; assay type: functional; conditions: PMC 6531, 72 h; procedure, shortened: as §1
Nannizzia gypsea [14] = assay: Antifungal activity against Microsporum gypseum PMC 7303 after 72 hrs by CLSI broth microdilution method; assay type: functional; conditions: PMC 7303, 72 h; procedure, shortened: as §1
Cryptococcus neoformans [15] = assay: Antifungal activity against Cryptococcus neoformans DSM 11959 after 72 hrs by CLSI broth microdilution method; assay type: functional; conditions: DSM 11959, 72 h; procedure, shortened: as §3
Candida albicans [16] = assay: Antifungal activity against Candida albicans PMC 1042R after 48 hrs by CLSI broth microdilution method; assay type: functional; procedure, shortened: as §2
Cryptococcus neoformans [17] = assay: Antifungal activity against Cryptococcus neoformans PMC 2123 after 72 hrs by CLSI broth microdilution method; assay type: functional; conditions: PMC 2123, 72 h; procedure, shortened: as §3
Candida albicans [18] = assay: Antifungal activity against Candida albicans ATCC 3153 after 48 hrs by CLSI broth microdilution method; assay type: functional; conditions: ATCC 3153, 48 h; procedure, shortened: as §2
Nakaseomyces glabratus [19] = assay: Antifungal activity against Candida glabrata PMC 0851R after 48 hrs by CLSI broth microdilution method; assay type: functional; procedure, shortened: as §2
Candida albicans [20] = assay: Antifungal activity against Candida albicans PMC 1040R after 48 hrs by CLSI broth microdilution method; assay type: functional; procedure, shortened: as §2
Candida albicans [21] = assay: Antifungal activity against Candida albicans ATCC 10261 after 48 hrs by CLSI broth microdilution method; assay type: functional; conditions: ATCC 10261, 48 h; procedure, shortened: as §2
Nakaseomyces glabratus [22] = assay: Antifungal activity against Candida glabrata PMC 0850R after 48 hrs by CLSI broth microdilution method; assay type: functional; procedure, shortened: as §2
Pichia kudriavzevii [23] = assay: Antifungal activity against Candida krusei DSM 6128 after 48 hrs by CLSI broth microdilution method; assay type: functional; conditions: DSM 6128, 48 h; procedure, shortened: as §2
Nakaseomyces glabratus [24] = assay: Antifungal activity against Candida glabrata PMC 0807 after 48 hrs by CLSI broth microdilution method; assay type: functional; conditions: PMC 0807, 48 h; procedure, shortened: as §2
Candida albicans [25] = assay: Antifungal activity against Candida albicans ATCC 90028 after 48 hrs by CLSI broth microdilution method; assay type: functional; conditions: ATCC 90028, 48 h; procedure, shortened: as §2
Cryptococcus neoformans [26] = assay: Antifungal activity against Cryptococcus neoformans PMC 2136 after 72 hrs by CLSI broth microdilution method; assay type: functional; conditions: PMC 2136, 72 h; procedure, shortened: as §3
Candida albicans [27] = assay: Antifungal activity against Candida albicans ATCC 76615 after 48 hrs by CLSI broth microdilution method; assay type: functional; conditions: ATCC 76615, 48 h; procedure, shortened: as §2
Candida albicans [28] = assay: Antifungal activity against Candida albicans ATCC 24433 after 48 hrs by CLSI broth microdilution method; assay type: functional; conditions: ATCC 24433, 48 h; procedure, shortened: as §2
Candida albicans [29] = assay: Antifungal activity against Candida albicans PMC 1011 after 48 hrs by CLSI broth microdilution method; assay type: functional; conditions: PMC 1011, 48 h; procedure, shortened: as §2
Cryptococcus neoformans [30] = assay: Antifungal activity against Cryptococcus neoformans PMC 2111 after 72 hrs by CLSI broth microdilution method; assay type: functional; conditions: PMC 2111, 72 h; procedure, shortened: as §3
[31] = tested on: Trichophyton mentagrophytes; assay: Antifungal activity against Trichophyton mentagrophytes PMC 6503 after 72 hrs by CLSI broth microdilution method; assay type: functional; conditions: PMC 6503, 72 h; procedure, shortened: as §1
Cryptococcus neoformans [32] = assay: Antifungal activity against Cryptococcus neoformans PMC 2103 after 72 hrs by CLSI broth microdilution method; assay type: functional; conditions: PMC 2103, 72 h; procedure, shortened: as §3
Candida albicans [33] = assay: Antifungal activity against Candida albicans PMC 1041R after 48 hrs by CLSI broth microdilution method; assay type: functional; procedure, shortened: as §2
Cryptococcus neoformans [34] = assay: Antifungal activity against Cryptococcus neoformans PMC 2115 after 72 hrs by CLSI broth microdilution method; assay type: functional; conditions: PMC 2115, 72 h; procedure, shortened: as §3
Candida parapsilosis [35] = assay: Antifungal activity against Candida parapsilosis ATCC 22019 after 48 hrs by CLSI broth microdilution method; assay type: functional; conditions: Lodderomyces parapsilosis, ATCC 22019, 48 h; procedure, shortened: as §2
Nannizzia gypsea [36] = assay: Antifungal activity against Microsporum gypseum PMC 7331 after 72 hrs by CLSI broth microdilution method; assay type: functional; conditions: PMC 7331, 72 h; procedure, shortened: as §1
Candida tropicalis [37] = assay: Antifungal activity against Candida tropicalis DSM 11953 after 48 hrs by CLSI broth microdilution method; assay type: functional; conditions: DSM 11953, 48 h; procedure, shortened: as §2
Pichia kudriavzevii [38] = assay: Antifungal activity against Candida krusei PMC 0613 after 48 hrs by CLSI broth microdilution method; assay type: functional; conditions: PMC 0613, 48 h; procedure, shortened: as §2
Candida albicans [39] = assay: Antifungal activity against Candida albicans ATCC 20891 after 48 hrs by CLSI broth microdilution method; assay type: functional; conditions: ATCC 20891, 48 h; procedure, shortened: as §2
[40] = tested on: Trichophyton mentagrophytes; assay: Antifungal activity against Trichophyton mentagrophytes DSM 4870 after 72 hrs by CLSI broth microdilution method; assay type: functional; conditions: DSM 4870, 72 h; procedure, shortened: as §1
[41] = Cytotoxicity against human A549 cells after 48 hrs by MTT assay; assay type: cell-based
Procedure, shortened: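 A549 cells (ATCC CCL-185) seeded at 2 × 10^4/well in phenol-red-free RPMI 1640 with 10% FBS, L-glutamine, penicillin and streptomycin, at 37 °C and 5% CO2. Exposed 48 h to DMSO-dissolved compounds (final 16–256; at least five concentrations, triplicate). MTT added for 3–4 h, crystals solubilized, OD read at 570 nm. CC50 taken versus the DMSO control. Mean ± SD of two independent experiments.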

OC(Cn1cncn1)(Cn1cncn1)c1ccc(F)cc1F [FLUCONAZOLE]
4 µg/mL: MIC50 (Candida tropicalis [4]) | MIC50 (Cryptococcus neoformans [6]) | MIC80 [13] | MIC50 (Candida albicans [21]) | MIC50 (Cryptococcus neoformans [34])
1 µg/mL: MIC50 (Candida parapsilosis [2]) | MIC50 (Nakaseomyces glabratus [5]) | MIC80 [8] | MIC50 (Cryptococcus neoformans [12]) | MIC50 (Cryptococcus neoformans [30]) | MIC50 (Candida tropicalis [37]) | MIC50 (Candida albicans [39])
0.5 µg/mL: MIC50 (Candida albicans [25]) | MIC50 (Candida albicans [27]) | MIC50 (Candida albicans [28])
128 µg/mL: MIC50 (Nakaseomyces glabratus [19])
2 µg/mL: MIC50 (Candida albicans [11]) | MIC50 (Cryptococcus neoformans [15]) | MIC50 (Cryptococcus neoformans [17]) | MIC50 (Cryptococcus neoformans [26]) | MIC80 [31] | MIC50 (Cryptococcus neoformans [32]) | MIC50 (Candida parapsilosis [35])
16 µg/mL: MIC50 (Nakaseomyces glabratus [3]) | MIC80 (Nannizzia gypsea [7]) | MIC80 (Nannizzia gypsea [14]) | MIC50 (Candida albicans [16]) | MIC50 (Candida albicans [18]) | MIC50 (Pichia kudriavzevii [23]) | MIC50 (Nakaseomyces glabratus [24]) | MIC80 (Nannizzia gypsea [36]) | MIC80 [40]
0.25 µg/mL: MIC50 (Candida albicans [29])
512 µg/mL: MIC50 (Candida albicans [20])
32 µg/mL: MIC50 (Nakaseomyces glabratus [10]) | MIC50 (Nakaseomyces glabratus [22]) | MIC50 (Candida albicans [33])
8 µg/mL: MIC80 [1] | MIC80 [9] | MIC50 (Pichia kudriavzevii [38])

O=C(Nc1ccc(N2CCN(c3ccc(Cl)cc3)CC2)cc1)OC(Cn1ccnc1)c1ccc(F)cc1 (stereo unspecified)
0.25 µg/mL: MIC50 (Cryptococcus neoformans [6]) | MIC50 (Cryptococcus neoformans [12]) | MIC50 (Cryptococcus neoformans [15]) | MIC50 (Candida albicans [25]) | MIC50 (Candida albicans [29]) | MIC50 (Cryptococcus neoformans [32]) | MIC50 (Cryptococcus neoformans [34]) | MIC50 (Candida parapsilosis [35])
4 µg/mL: MIC50 (Nakaseomyces glabratus [3]) | MIC80 (Nannizzia gypsea [7]) | MIC50 (Nakaseomyces glabratus [10]) | MIC50 (Candida albicans [11]) | MIC80 (Nannizzia gypsea [14]) | MIC50 (Candida albicans [28])
8 µg/mL: MIC80 [1] | MIC80 [8] | MIC80 [9] | MIC80 [13] | MIC50 (Candida albicans [18]) | MIC50 (Candida albicans [27]) | MIC80 [31] | MIC80 (Nannizzia gypsea [36]) | MIC80 [40]
0.5 µg/mL: MIC50 (Cryptococcus neoformans [17]) | MIC50 (Cryptococcus neoformans [30]) | MIC50 (Candida tropicalis [37])
2 µg/mL: MIC50 (Candida tropicalis [4]) | MIC50 (Candida albicans [16])
64 µg/mL: MIC50 (Nakaseomyces glabratus [19]) | MIC50 (Candida albicans [20])
172 µg/mL: CC50 at 48 h [41]
0.125 µg/mL: MIC50 (Candida parapsilosis [2]) | MIC50 (Nakaseomyces glabratus [5]) | MIC50 (Cryptococcus neoformans [26]) | MIC50 (Pichia kudriavzevii [38]) | MIC50 (Candida albicans [39])
1 µg/mL: MIC50 (Candida albicans [21]) | MIC50 (Nakaseomyces glabratus [22]) | MIC50 (Pichia kudriavzevii [23]) | MIC50 (Nakaseomyces glabratus [24]) | MIC50 (Candida albicans [33])

From ChEMBL document CHEMBL3286116, “Synthesis, biological evaluation and structure-activity correlation study of a series of imidazol-based compounds as Candida albicans inhibitors” (Eur J Med Chem, 2014)
